HSV replic up: HSV replication enhancement; HSV replication augmentation in cells, fold increase; maximum fold increase; 220,000 tested, 0.005% active; in the data active means maximum fold increase above about 1.5; tested in PC3 cells
bCat nuc transl: modulators of beta-catenin nuclear translocation. HeLa beta-catenin nuclear translocation, immunofluorescence imaging. nuclear translocation activity, % at 5 µM. 190,000 tested, 0.3% active;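 active means nuclear translocation activity above 50% at 5 µM, with a well cell count of 50 or more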;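 further: per-cell ratio of nuclear to cytoplasmic median beta-catenin stain intensity; plate controls were DMSO negative control for no effect and GSK-3 inhibitor IX positive control for full effect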
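Read-out: Nuclear/cytoplasmic beta-catenin signal ratio, % activation | Assay system: Human HeLa cell line | Times: 24 h compound exposure at 37°C, 5% CO2 | Signal: Fluorescence imaging of beta-catenin antibody stain plus DAPI | Dosing: 5 µM primary, 0.02–20 µM confirmation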
ROMK mod: modulators of human ROMK potassium channel; B-score at 10 µM; Tet-inducible ROMK, thallium flux fluorescence; actives lie on both sides; 130,000 tested, 2% active;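 active means signal ratio slope over the read window, or its plate-corrected B-score, at least 3 SD from the plate mean, either direction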;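 further: B-score of the F/F0 ratio slope over 7 to 12 s after thallium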
Target sequence (P48048 whole entry, looked up): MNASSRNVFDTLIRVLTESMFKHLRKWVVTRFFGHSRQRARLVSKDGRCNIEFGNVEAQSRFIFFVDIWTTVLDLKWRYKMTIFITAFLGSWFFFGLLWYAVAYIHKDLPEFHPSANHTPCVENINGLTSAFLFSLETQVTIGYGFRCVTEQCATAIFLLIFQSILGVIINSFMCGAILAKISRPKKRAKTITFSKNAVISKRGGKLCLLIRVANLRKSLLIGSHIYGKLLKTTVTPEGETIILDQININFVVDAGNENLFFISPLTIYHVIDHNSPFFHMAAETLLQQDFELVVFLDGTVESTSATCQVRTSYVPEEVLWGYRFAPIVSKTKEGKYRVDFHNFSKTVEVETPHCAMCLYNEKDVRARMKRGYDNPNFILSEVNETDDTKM
MT stabilizer: stabilizes microtubules in HeLa cells | HeLa tubulin immunostaining HCS, 24 h; share of cells brighter than vehicle mean+2SD | % tubulin-high responders, % at 10 µM | 200,000 tested, 0.83% active;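 active means plate Z-score above 3 for both tubulin-high and condensed-nucleus cell shares, with cell loss under 80%, at 10 µM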;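 further: anti alpha tubulin signal scored within the nucleus-defined area of each cell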
Insulin prom inh: TRM-6 insulin promoter activity inhibition. TRM-6 cells (human fetal islet line), insulin promoter-eGFP reporter, imaging; reporter expression induced with tamoxifen. 130,000 tested, 0.9% active. AID 1273. inhibition, % at 2 µM;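 active means inhibition above the mean plus 3 SD, with well images judged a real hit on visual review, cut at about 60% in these data, passing the limit was not always enough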
Numbers without * were called inactive; i = inactive; x = not tested or not shown. In the library only some 2.4% were active in any assay of this set; here they are far more common.

SMILES	HSV replic up	bCat nuc transl	ROMK mod	MT stabilizer	Insulin prom inh
O=C(Nc1cc(S(=O)(=O)N2CCCCC2)ccc1Cl)c1ccccc1NS(=O)(=O)c1ccc(F)cc1	i	0.1	0.91	5.7	i
CCn1c2ccccc2c2cc(/C=N/NC(=O)c3ccc(O)cc3)ccc21	i	52.4*	0.0269	16.5*	-35.3
COc1ccc(N2CCN(C(c3cccc(OC)c3OC)c3nnnn3C3CCCC3)CC2)cc1 (stereo unspecified)	i	-2.0	x	3.0	48.8
Cc1c(Cl)cccc1NC(=S)N1CCC(C(N)=O)(N2CCCCC2)CC1	i	-3.8	-0.0111	2.5	-56.2
CN(Cc1nc2ccccc2n1C)S(C)(=O)=O	i	x	x	2.6	-22.7
O=C(Nc1cccc(Cl)c1)/C(=C\c1cccnc1)NC(=O)c1ccco1	i	-1.1	0.536	4.5	66.7*
CC(C)Cc1nc(C(N)=O)c2[nH]c(=O)n(-c3ccc(F)cc3)c2n1	x	x	x	3.8	x
COc1ccccc1N1CCN(c2nc(-c3ccccc3)cc(C(F)(F)F)n2)CC1	i	-1.2	-0.422	3.9	-80.0
O=c1c2cc(Br)ccc2nc(-c2cccc(C(F)(F)F)c2)n1O	i	0.8	3.69*	3.5	x
O=[N+]([O-])c1ccc([N+](=O)[O-])c(Nc2ccc(N3CCOCC3)cc2)c1	i	3.7	x	5.2	x
Cc1ccc(C(c2nnnn2C2CCCC2)N2c3ccccc3CC2C)cc1 (stereo unspecified)	i	-3.3	-1.48	3.0	-64.3
O=C1CSC(c2cccc([N+](=O)[O-])c2)N1c1c(F)cccc1F (stereo unspecified)	i	0.9	0.659	10.5*	-6.7
CCn1c2ccccc2c2cc(NC(=O)c3cc(C)on3)ccc21	i	-0.7	0.0195	20.5*	x
O=C(CCl)Nc1cc(-c2ccccc2)nn1-c1ccccc1	i	-6.4	x	5.9	86.7*
Cc1cccc(-n2c(=O)[nH]c3c(C(N)=O)nc(CC(C)C)nc32)c1	i	1.1	-0.858	1.6	81.8*
COc1cccc(NC(=O)CSc2nc3ccsc3c(=O)n2-c2ccc(C(=O)O)cc2)c1	i	-2.6	0.00739	0.9	x
CCNc1ccc(C(=O)OCC)cc1NC(=O)c1cccc(N(C)C)c1	i	26.5	x	37.8*	0.0
CN(C)c1ccc(/C=N/OC(=O)Nc2ccccc2Cl)cc1	i	0.4	1.87	31.0*	-25.0
CC(=O)COc1cc(C)cc2oc(=O)cc(-c3ccccc3)c12	i	-0.2	0.819	2.5	x
CC(=O)Nc1ccc(CN2CCc3c([nH]c4ccccc34)C2c2ccccn2)cc1 (stereo unspecified)	i	1.2	-0.503	9.9*	17.4
C=CCSc1nc(NC)c2sccc2n1	i	-1.1	x	1.2	80.0*
COc1cc(NC(=O)c2cccc(C)c2)c(Cl)cc1[N+](=O)[O-]	i	-0.3	-0.378	1.2	0.0
COc1ccc(-c2coc3cc4oc(=O)cc(-c5ccccc5)c4cc23)cc1F	i	148.5*	x	17.0*	-33.3
COc1ccc(-n2ccnc2CN2CCCC(CO)(Cc3cccc(OC)c3)C2)cc1 (stereo unspecified)	i	0.9	-1.65	2.5	x
COC(=O)c1ccc(COc2ccccc2/C=N/NS(=O)(=O)c2ccccc2)cc1	i	1.4	0.971	23.1*	x
SMILES	HSV replic up	bCat nuc transl	ROMK mod	MT stabilizer	Insulin prom inh
CCn1nc(C)c(/C=N/NC(=O)c2ccoc2C)c1C	i	x	x	2.8	28.9
N#Cc1cccc(NC(=O)Cn2c3[n+](c4ccc(C(F)(F)F)cc42)CCCCC3)c1	i	1.0	-1.22	1.7	x
CCOC(=O)CC(=O)CSc1n[nH]c(=O)[nH]c1=O	i	-0.9	x	x	x
CCOC(=O)C1CCN(C(=O)CSc2n[nH]c(=O)[nH]c2=O)CC1	i	-1.4	0.794	4.5	81.5*
COc1cc2c(cc1OC)C(c1ccc3c(c1)OCO3)CC(=O)N2 (stereo unspecified)	i	x	2.4	1.9	-24.1
O=C(CN1C(=O)S/C(=C/c2cc(Br)cs2)C1=O)N1CCOCC1	i	3.3	x	3.4	x
O=C(CCSc1nc2ccccc2s1)N/N=C/c1c(O)ccc2ccccc12	i	1.7	x	20.6*	-3.7
Cc1nc(Nc2ccc(C(=O)O)cc2)sc1-c1ccccc1	i	2.1	3.68*	1.8	x
COc1ccc2cc(C#N)c(NC(C)C)nc2c1	i	-0.4	x	3.3	85.7*
Cc1nn(-c2ccc(F)cc2)c(Cl)c1/C=C1\C(=O)Nc2ccccc21	i	1.1	-0.00246	21.7*	-206.2
Cc1c(CCO)sc[n+]1CC(=O)OCCC12CC3CC(CC(C3)C1)C2	i	2.8	-0.1	2.6	66.7*
Cc1c(C(=O)N/N=C/c2ccc(Cl)cc2)[nH]c2ccc(Cl)cc12	i	119.0*	0.541	6.0	-56.2
NNC(=O)C(Cc1c[nH]c2ccccc12)NC(=O)c1ccccc1 (stereo unspecified)	i	0.1	-0.519	x	x
COC(=O)c1ccccc1NC(=O)CSc1[nH]c(=O)cc(C)c1C#N	i	-0.2	-0.00275	2.0	x
Nc1cccc(CCc2nc3cc4ccccc4cc3[nH]2)c1	i	81.1*	0.284	18.0	43.2
Cc1cc(Br)ccc1NC(=O)CN1C(=S)NC(C)(C)CC1C (stereo unspecified)	i	-5.0	0.0375	3.8	-33.3
Cc1ccc(NC(=O)c2cccs2)cc1	i	x	x	4.0	46.7
COc1ccc(CCNCC(=O)Nc2ccccc2C(F)(F)F)cc1	i	-1.9	-0.108	6.4	x
COc1cc(C(=O)Nc2ccc(S(=O)(=O)N(C)c3ccccc3)cc2)cc(OC)c1OC	i	0.8	x	1.6	13.3
Cc1ccccc1C(=O)NNC(=S)NC(=O)c1ccccc1	i	-0.2	2.33*	4.6	1.6
O=[N+]([O-])c1ccccc1/C=N/Nc1nnc(-c2ccccc2)c(-c2ccccc2)n1	i	2.3	-0.219	2.6	31.0
Cc1ccnc(NC(=O)c2ccccc2NC(=O)C(C)(C)C)c1	i	-1.1	0.241	44.3*	-68.8
S=C(Nc1ccccc1)N1CCOCCOCCN(C(=S)Nc2ccccc2)CCOCCOCC1	i	0.7	x	x	x
CCOC(=O)C1(Cc2cccc(OC)c2)CCN(Cc2ccc(C)s2)CC1	i	-0.1	-1.71	2.2	x
CC(=O)C(C(C)=O)c1c(Cl)c(O)c(O)c2c(C(=O)c3ccccc3)coc12	i	-0.7	-3.43*	3.5	x
SMILES	HSV replic up	bCat nuc transl	ROMK mod	MT stabilizer	Insulin prom inh
Cc1cc(Nc2nc(Cl)c(Cl)cc2Cl)n(-c2ccccc2)n1	i	3.1	-0.0415	17.1*	38.7
CNc1nc(SC)nc2ccsc12	i	-5.3	x	1.2	-3.3
CCn1c2ccccc2c2cc(NC(=O)c3cc(OC)cc(OC)c3)ccc21	i	11.4	1.41	9.6*	-150.0
CC(=O)n1cc(C(C[N+](=O)[O-])SCCN)c2ccccc21 (stereo unspecified)	i	16.4	x	25.9*	25.6
Cc1ccc(C(C)C)c(Oc2nnnn2-c2ccccc2)c1	i	2.0	x	32.0*	-142.9
CN(C)/C=C(\C#N)C(=O)Nc1ccc(O)cc1F	i	-2.4	0.801	2.5	x
CCn1ncc(C2=NOC(C(=O)NCc3ccc(OC)cc3)C2)c1C (stereo unspecified)	i	146.8*	x	17.9*	x
